{"source": "ChEMBL document CHEMBL4177753", "about": "“Structural Modification of Natural Product Ganomycin I Leading to Discovery of a α-Glucosidase and HMG-CoA Reductase Dual Inhibitor Improving Obesity and Metabolic Dysfunction in Vivo” (J Med Chem, 2018)", "key": {"Mus musculus [1]": {"tested_on": "Mus musculus", "experiment": "Reduction of plasma LPS levels in antibiotic-treated ob/ob mouse at 3 mg/kg administered daily via oral gavage for 3 weeks by ELISA", "assay_type": "functional, organism-based", "in_short": "(§1)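 Male ob/ob mice treated daily by gavage (soybean vehicle); plasma LPS and TNF-α quantified by ELISA kits. For antibiotic groups, ob/ob mice first received an oral antibiotic cocktail (ampicillin 1 g/L, vancomycin, neomycin, gentamycin, erythromycin) for three weeks, then 3.0 mg/kg/day; n = 8 per group.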"}, "Mus musculus [2]": {"tested_on": "Mus musculus", "experiment": "Downregulation of Nos2 mRNA expression in ob/ob mouse ileum at 3 mg/kg administered daily via oral gavage for 31 days by RNA-seq analysis", "assay_type": "functional, organism-based"}, "Prevotella": {"tested_on": "Prevotella", "experiment": "Decrease in Prevotella levels in cecum of ob/ob mouse at 3 mg/kg administered daily via oral gavage for 31 days by 16S rRNA gene high-throughput sequencing method", "assay_type": "functional, organism-based", "in_short": "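Male ob/ob mice dosed daily by gavage at 1.0 or 3.0 mg/kg, compared with vehicle group. DNA extracted from about 150 mg caecum contents. 16S rRNA V3–V4 region amplified and sequenced on Illumina HiSeq PE250. Community compared by NMDS/MRPP; discriminant taxa identified by LEfSe.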"}, "Mus musculus [3]": {"tested_on": "Mus musculus", "experiment": "Antifibrotic activity in ob/ob mouse assessed as decrease in TGF-beta1 expression in liver at 3 mg/kg administered daily via oral gavage for 31 days by immunohistochemical staining-based microscopic method", "assay_type": "functional, organism-based"}, "Mus musculus [4]": {"tested_on": "Mus musculus", "experiment": "Hypolipidemic activity in ob/ob mouse assessed as decrease in macrosteatosis at 3 mg/kg administered daily via oral gavage for 31 days by hematoxylin-eosin staining-based microscopic method", "assay_type": "functional, organism-based", "in_short": "(§2)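 Male ob/ob mice dosed by gavage (soybean vehicle); liver and abdominal white adipose tissue fixed in 10% formaldehyde-PBS pH 7.4, paraffin-embedded, sectioned, stained with H&E, Oil Red O or sirius red, and examined by light microscopy.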"}, "Mus musculus [5]": {"tested_on": "Mus musculus", "experiment": "Hypolipidemic activity in ob/ob mouse assessed as decrease in liver LDL-C levels at 0.3 to 3 mg/kg administered daily via oral gavage for 31 days", "assay_type": "functional, organism-based"}, "Mus musculus [6]": {"tested_on": "Mus musculus", "experiment": "In vivo inhibition of alpha-glucosidase activity in ob/ob mouse assessed as reduction of blood glucose AUC at 0.3 to 3 mg/kg administered daily via oral gavage for 30 days by OSTT", "assay_type": "functional, organism-based", "in_short": "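Male ob/ob mice given 0.3–3.0 mg/kg daily by gavage; after overnight fast, sucrose (OSTT) or maltose (OMTT) 4.0 g/kg given orally; blood glucose by glucose meter at 0, 40, 80 and 120 min; AUC calculated from the time course.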"}, "[7]": {"experiment": "Inhibition of rat small intestinal mucosal alpha-glucosidase using p-nitrophenyl-alpha-D-glucopyranoside as substrate by HPLC method", "in_short": "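Rat intestinal α-glucosidase; after incubation the product 4-nitrophenol is quantified at once by HPLC (gradient from 20% acetonitrile in water with 0.1‰ TFA to 100% acetonitrile over 10 min). Each concentration run 3 times in parallel; % inhibition from peak areas versus control minus control blank; IC50 from the concentration series.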"}, "Mus musculus [8]": {"tested_on": "Mus musculus", "experiment": "Hypolipidemic activity in ob/ob mouse assessed as decrease in liver total cholesterol levels at 0.3 to 3 mg/kg administered daily via oral gavage for 31 days", "assay_type": "functional, organism-based"}, "Mus musculus [9]": {"tested_on": "Mus musculus", "experiment": "Hypoglycemic activity in ob/ob mouse assessed as decrease in blood glucose AUC at 0.3 to 3 mg/kg administered daily via oral gavage for 27 days by ITT", "assay_type": "functional, organism-based", "in_short": "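Male ob/ob or high-fat-diet C57BL/6J mice dosed daily by gavage at 0.3–3.0 mg/kg. OGTT: glucose 2 g/kg orally after overnight fast. ITT: insulin 0.6 U/kg i.p. after 4 h fast. Glucometer readings at 0, 40, 80 and 120 min; AUC computed from the curves.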"}, "Mus musculus [10]": {"tested_on": "Mus musculus", "experiment": "Hypolipidemic activity in antibiotic-treated ob/ob mouse assessed as decrease in plasma free fatty acid levels at 3 mg/kg administered daily via oral gavage for 3 weeks", "assay_type": "functional, organism-based", "in_short": "(§3)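 Male ob/ob mice pretreated three weeks with ampicillin (1 g/L), vancomycin, neomycin, gentamycin and erythromycin. Groups of n = 8 given 3.0 mg/kg/day orally in soybean vehicle versus vehicle. Plasma and hepatic lipids, fasting glucose, OGTT (glucose 2 g/kg after overnight fast) and HbA1c measured.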"}, "Mus musculus [11]": {"tested_on": "Mus musculus", "experiment": "Hypoglycemic activity in antibiotic-treated ob/ob mouse assessed as decrease in fasting blood glucose levels at 3 mg/kg administered daily via oral gavage for 3 weeks", "assay_type": "functional, organism-based", "in_short": "as §3"}, "Mus musculus [12]": {"tested_on": "Mus musculus", "experiment": "Reduction of plasma TNF-alpha levels in ob/ob mouse at 3 mg/kg administered daily via oral gavage for 31 days by ELISA relative to vehicle-treated control", "assay_type": "functional, organism-based", "in_short": "as §1"}, "Mus musculus [13]": {"tested_on": "Mus musculus", "experiment": "Toxicity in C57BL/6J mouse assessed as effect on plasma AST levels at 30 mg/kg administered daily via oral gavage for 3 months", "assay_type": "organism-based", "conditions": "in vivo", "in_short": "(§4)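 Long-term safety study in C57BL/6J mice, 20 male and 20 female, sorted by gender, blood glucose and body weight into four groups (n = 10 each). Treated groups of each sex got 30.0 mg/kg daily by oral gavage in soybean vehicle. Vehicle groups got an equal volume of soybean. Dosing ran three months, with behavior, survival, body weight, blood glucose, liver function and organ coefficients recorded.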"}, "Mus musculus [14]": {"tested_on": "Mus musculus", "experiment": "Reduction of liver TNF-alpha levels in ob/ob mouse at 3 mg/kg administered daily via oral gavage for 31 days by DAPI staining/immunofluorescence-based confocal microscopic method", "assay_type": "functional, organism-based", "in_short": "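Liver from ob/ob mice dosed at 3.0 mg/kg by gavage; tissue methanol-fixed, blocked in PBS with 5% BSA, stained with anti-TNFα (1:200) and Alexa Fluor 610 secondary (1:250), nuclei with DAPI; confocal imaging, per-cell TNFα expression quantified.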"}, "Mus musculus [15]": {"tested_on": "Mus musculus", "experiment": "Antiobesity activity in ob/ob mouse assessed as cumulative food intake at 3 mg/kg administered daily via oral gavage for 25 days relative to vehicle-treated control"}, "Mus musculus [16]": {"tested_on": "Mus musculus", "experiment": "Hypolipidemic activity in antibiotic-treated ob/ob mouse assessed as decrease in plasma total cholesterol levels at 3 mg/kg administered daily via oral gavage for 3 weeks", "assay_type": "functional, organism-based", "in_short": "as §3"}, "Mus musculus [17]": {"tested_on": "Mus musculus", "experiment": "Reduction of plasma LPS levels in ob/ob mouse at 3 mg/kg administered daily via oral gavage for 31 days by ELISA relative to vehicle-treated control", "assay_type": "functional", "set-up": "scale not given: the % may be the effect or the level left", "in_short": "as §1"}, "Mus musculus [18]": {"tested_on": "Mus musculus", "experiment": "Hypolipidemic activity in ob/ob mouse assessed as decrease in fat deposition in liver at 3 mg/kg administered daily via oral gavage for 31 days by […] staining-based microscopic method", "assay_type": "functional, organism-based", "in_short": "as §2"}, "Lachnospiraceae": {"tested_on": "Lachnospiraceae", "experiment": "Increase in Lachnospiraceae levels in cecum of ob/ob mouse at 1 to 3 mg/kg administered daily via oral gavage for 31 days by 16S rRNA gene high-throughput sequencing method", "assay_type": "functional, organism-based", "in_short": "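Caecum contents (about 150 mg) from ob/ob mice given 1.0 or 3.0 mg/kg by gavage; DNA extracted, 16S rRNA gene V3-V4 region amplified and sequenced on Illumina HiSeq PE250; community compared with vehicle group by NMDS/MRPP and LEfSe.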"}, "Mus musculus [19]": {"tested_on": "Mus musculus", "experiment": "Hypolipidemic activity in C57BL/6J DIO mouse assessed as decrease in plasma triglyceride levels at 0.3 to 3 mg/kg administered daily via oral gavage for 5 weeks", "assay_type": "functional, organism-based", "in_short": "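High-fat-diet male C57BL/6J mice, n = 8 per group, daily gavage at 0.3–3.0 mg/kg in soybean vehicle for 5 weeks. Serum total cholesterol, triglycerides and free fatty acids measured.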"}, "Mus musculus [20]": {"tested_on": "Mus musculus", "experiment": "Toxicity in C57BL/6J mouse assessed as effect on organ coefficients at 30 mg/kg administered daily via oral gavage for 3 months", "assay_type": "organism-based", "conditions": "in vivo", "in_short": "as §4"}}, "note": "Active and inactive are the calls of the source. The rule behind the calls is not given here.", "data": [{"molecule": "CC(C)=CCC/C(C)=C/CCC1=C[C@H](c2ccc(C(C)(C)C)cc2)OC1=O", "values": [{"measurement": "Activity", "setting": "Mus musculus [1]", "value": "inactive"}, {"measurement": "Activity", "setting": "Mus musculus [2]", "value": "Active"}, {"measurement": "Activity", "setting": "Prevotella", "value": "Active"}, {"measurement": "Activity", "setting": "Mus musculus [3]", "value": "Active"}, {"measurement": "Activity", "setting": "Mus musculus [4]", "value": "Active"}, {"measurement": "Activity", "setting": "Mus musculus [5]", "value": "Active"}, {"measurement": "inhibition", "setting": "Mus musculus [6]", "value": "Active"}, {"measurement": "IC50", "setting": "[7]", "value": 40, "unit": "nM"}, {"measurement": "Activity", "setting": "Mus musculus [8]", "value": "Active"}, {"measurement": "Activity", "setting": "Mus musculus [9]", "value": "Active"}, {"measurement": "Activity", "setting": "Mus musculus [10]", "value": "inactive"}, {"measurement": "Activity", "setting": "Mus musculus [11]", "value": "inactive"}, {"measurement": "Activity", "setting": "Mus musculus [12]", "value": "Active"}, {"measurement": "Activity", "setting": "Mus musculus [13]", "value": "Non-Toxic"}, {"measurement": "Activity", "setting": "Mus musculus [14]", "value": "Active"}, {"measurement": "Activity", "setting": "Mus musculus [15]", "value": 78, "unit": "%"}, {"measurement": "Activity", "setting": "Mus musculus [16]", "value": "inactive"}, {"measurement": "Activity", "setting": "Mus musculus [17]", "value": 40.9, "unit": "%"}, {"measurement": "Activity", "setting": "Mus musculus [18]", "value": "Active"}, {"measurement": "Activity", "setting": "Lachnospiraceae", "value": "Active"}, {"measurement": "Activity", "setting": "Mus musculus [19]", "value": "Active"}, {"measurement": "Activity", "setting": "Mus musculus [20]", "value": "Non-Toxic"}]}]}
